Our source for the inhibition values is ChEMBL document CHEMBL1126763, “Nonpeptide angiotensin II receptor antagonists. Synthesis and biological activity of potential prodrugs of benzimidazole-7-carboxylic acids” (J Med Chem, 1993).

Broadly, the inhibition is the drop in the measured response relative to a control, in per cent.

The structures appear in SMILES notation.

What all share (format): functional, organism-based
What all share (set-up): dose 0.1 mg/kg

In assay [1] the target is T1, Angiotensin II receptor (Rattus norvegicus) (UniProt P29089+P25095+P35351). Kind of assay: Inhibitory activity on AII (100 ng/kg iv)-induced pressor response at 0.1 mg/kg po in conscious male Sprague-Dawley rats at 1 h. In outline:
(§1)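 Conscious male Sprague-Dawley rats received test compounds orally at 0.1 mg/kg. AII (100 ng/kg iv) was given as a pressor challenge at each time point after dosing, and percent inhibition of the pressor response was recorded. Experiments were run in duplicate (n = 2); parent drug and one ester used n = 3. Inhibition may vary by less than 30%.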

The target in assay [2] is T1, Angiotensin II receptor (Rattus norvegicus). Kind of assay: Inhibitory activity on AII (100 ng/kg iv)-induced pressor response after administration at 0.1 mg/kg po in conscious male Sprague-Dawley rats at 7 h. In outline:
as §1

Assay [3] has the same target. Put plainly: Inhibitory activity on AII (100 ng/kg iv)-induced pressor response after administration at 0.1 mg/kg po in conscious male Sprague-Dawley rats at 24 h. In outline: as §1
The target is the same in assay [4]. Put plainly: Inhibitory activity on AII (100 ng/kg iv)-induced pressor response after administration at 0.1 mg/kg po in conscious male Sprague-Dawley rats at 5 h. In outline:
as §1

The target is the same in assay [5]. Put plainly: Inhibitory effect on AII (100 ng/kg iv)-induced pressor response after administration at 0.1 mg/kg po in conscious male Sprague-Dawley rats at 0.5 h. In outline: as §1
Assay [6] shares this target. Put plainly: Inhibitory activity on AII (100 ng/kg iv)-induced pressor response after administration at 0.1 mg/kg po in conscious male Sprague-Dawley rats at 3 h. In outline:
as §1

The target is the same in assay [7]. Kind of assay: Inhibitory activity on AII (100 ng/kg iv)-induced pressor response after administration at 0.1 mg/kg po in conscious male Sprague-Dawley rats at 2 h. In outline: as §1

In the case of `CCCCc1nc2cccc(C(=O)OC(C)OC(=O)OC3CCCCC3)c2n1Cc1ccc(-c2ccccc2-c2nn[nH]n2)cc1` (stereo unspecified), the inhibition in assay [1] was 85%; in assay [2], 79%; in assay [3], 47%; in assay [4], 78%; in assay [5] it was 58%; in assay [6] it was 81%. Further, in assay [7], the inhibition amounted to 84%.

Regarding `CCOC(=O)OC(C)OC(=O)c1cccc2nc(OCC)n(Cc3ccc(-c4ccccc4-c4nn[nH]n4)cc3)c12` (stereo unspecified), the inhibition turned out to be 87% in assay [1]; 71% in assay [2]; 7% in assay [3]; 81% in assay [4]; 74% in assay [5]; 89% in assay [6]. Further, the inhibition in assay [7] was 95%.

In the case of `CCOc1nc2cccc(C(=O)OCc3oc(=O)oc3C)c2n1Cc1ccc(-c2ccccc2-c2nn[nH]n2)cc1`, the inhibition amounted to 83% in assay [1]; 44% in assay [2]; 6% in assay [3]; 70% in assay [4]; 49% in assay [5]; 85% in assay [6]. In addition, the inhibition in assay [7] was found to be 87%.

Regarding `CCCCc1nc2cccc(C(=O)OCc3oc(=O)oc3C)c2n1Cc1ccc(-c2ccccc2-c2nn[nH]n2)cc1`, the inhibition was 63% in assay [1]; 77% in assay [2]; 55% in assay [3]; 75% in assay [4]; 32% in assay [5]; 88% in assay [6]. Moreover, in assay [7], the inhibition was 81%.

With `CCOc1nc2cccc(C(=O)OCOC(=O)C3CCCC3)c2n1Cc1ccc(-c2ccccc2-c2nn[nH]n2)cc1`, the inhibition worked out at 31% in assay [1]; 54% in assay [2]; 9% in assay [3]; 62% in assay [4]; 7% in assay [5]; 65% in assay [6]. In assay [7], the inhibition amounted to 61%.

For `CCOc1nc2cccc(C(=O)OCOC(=O)/C=C/c3ccccc3)c2n1Cc1ccc(-c2ccccc2-c2nn[nH]n2)cc1`, the inhibition is 36% in assay [1]; 64% in assay [2]; 3% in assay [3]; 61% in assay [4]; -3% in assay [5]; 80% in assay [6]. In assay [7], the inhibition amounted to 80%.

With `CCCCc1nc2cccc(C(=O)OC(C)OC(=O)OCC)c2n1Cc1ccc(-c2ccccc2-c2nn[nH]n2)cc1` (stereo unspecified), the inhibition in assay [1] turned out to be 89%; in assay [2], 75%; in assay [3], 61%; in assay [4], 81%; in assay [5], 64%; in assay [6], 89%. The inhibition in assay [7] amounted to 84%.

Turning to `CCOc1nc2cccc(C(=O)OC(C)OC(=O)OC3CCC3)c2n1Cc1ccc(-c2ccccc2-c2nn[nH]n2)cc1` (stereo unspecified), the inhibition in assay [1] came to 77%; in assay [2], 60%; in assay [3], 25%; in assay [4] it was 79%; in assay [5] it was 35%; in assay [6], 83%. The inhibition in assay [7] was 86%.

Turning to `CCOc1nc2cccc(C(=O)OC(C)OC(C)=O)c2n1Cc1ccc(-c2ccccc2-c2nn[nH]n2)cc1` (stereo unspecified), the inhibition in assay [1] came out at 90%; in assay [2], 75%; in assay [3], 28%; in assay [4], 84%; in assay [5], 86%; in assay [6], 86%. The inhibition in assay [7] is 92%.

As for `CCOc1nc2cccc(C(=O)OC(C)OC(=O)OC(CC)CC)c2n1Cc1ccc(-c2ccccc2-c2nn[nH]n2)cc1` (stereo unspecified), the inhibition amounted to 72% in assay [1]; 53% in assay [2]; 13% in assay [3]; 63% in assay [4]; 16% in assay [5]; 84% in assay [6]. The inhibition in assay [7] is 86%.

For the compound `CCCCc1nc(Cl)c(CO)n1Cc1ccc(-c2ccccc2-c2nnn[nH]2)cc1`, the inhibition was 1% in assay [1]; 34% in assay [2]; 17% in assay [3]; 35% in assay [4]; 5% in assay [5]; 21% in assay [6]. Further, in assay [7], the inhibition stood at 12%.

As to `CCOc1nc2cccc(C(=O)OCOC(=O)OC3CCCCC3)c2n1Cc1ccc(-c2ccccc2-c2nn[nH]n2)cc1`, the inhibition in assay [1] is -3%; in assay [2] it was 54%; in assay [3] it was 11%; in assay [4], 53%; in assay [5], 1%; in assay [6], 15%. For the same compound, the inhibition in assay [7] worked out at 4%.

For `CCOc1nc2cccc(C(=O)OCOC(=O)c3ccccc3)c2n1Cc1ccc(-c2ccccc2-c2nn[nH]n2)cc1`, the inhibition in assay [1] is -2%; in assay [2], 76%; in assay [3], 6%; in assay [4], 67%; in assay [5] it was -4%; in assay [6] it was 56%. Besides, the inhibition in assay [7] was determined as 23%.

For `CCOc1nc2cccc(C(=O)OCOC(=O)OCC3CC3)c2n1Cc1ccc(-c2ccccc2-c2nn[nH]n2)cc1`, the inhibition in assay [1] is 49%; in assay [2] it was 30%; in assay [3], 22%; in assay [4] it was 44%; in assay [5], 10%; in assay [6], 58%. Besides, in assay [7], the inhibition came out at 57%.

As to `CCCCc1nc2cccc(C(=O)OCc3ccncc3)c2n1Cc1ccc(-c2ccccc2-c2nn[nH]n2)cc1`, the inhibition came out at 16% in assay [1]; 8% in assay [2]; 18% in assay [4]; 4% in assay [5]; 16% in assay [6]; 18% in assay [7].

On to `CCOc1nc2cccc(C(=O)OCOC(C)=O)c2n1Cc1ccc(-c2ccccc2-c2nn[nH]n2)cc1`, for which the inhibition turned out to be 84% in assay [1]; 59% in assay [2]; 23% in assay [3]; 72% in assay [4]; 66% in assay [5]; 78% in assay [6]. In assay [7], the inhibition was 79%.

In the case of `CCOc1nc2cccc(C(=O)OCOC(=O)OC(C)C)c2n1Cc1ccc(-c2ccccc2-c2nn[nH]n2)cc1`, the inhibition in assay [1] is 55%; in assay [2], 57%; in assay [3], 28%; in assay [4], 68%; in assay [5], 23%; in assay [6], 72%. Besides, the inhibition in assay [7] was 79%.

`CCOc1nc2cccc(C(=O)OCOC(=O)CC)c2n1Cc1ccc(-c2ccccc2-c2nn[nH]n2)cc1`: the inhibition in assay [1] is 76%; in assay [2] it was 31%; in assay [3] it was -4%; in assay [4], 38%; in assay [5] it was 76%; in assay [6], 60%. For the same compound, in assay [7], the inhibition is 60%.

On to `CCCC(=O)OCOC(=O)c1cccc2nc(OCC)n(Cc3ccc(-c4ccccc4-c4nn[nH]n4)cc3)c12`, for which the inhibition was determined as 84% in assay [1]; 48% in assay [2]; 6% in assay [3]; 54% in assay [4]; 100% in assay [5]; 67% in assay [6]. The inhibition in assay [7] was found to be 78%.

`CCOc1nc2cccc(C(=O)OCOC(=O)C3CCCCC3)c2n1Cc1ccc(-c2ccccc2-c2nn[nH]n2)cc1`: the inhibition in assay [1] was 5%; in assay [2], 80%; in assay [3], 14%; in assay [4], 89%; in assay [5], 0%; in assay [6], 85%. Further, the inhibition in assay [7] was 76%.

For `CCOc1nc2cccc(C(=O)OCOC(=O)OC3CCCC3)c2n1Cc1ccc(-c2ccccc2-c2nn[nH]n2)cc1`, the inhibition in assay [1] came out at 14%; in assay [2], 64%; in assay [3], 14%; in assay [4], 77%; in assay [5], 5%; in assay [6], 68%. In assay [7], the inhibition turned out to be 55%.

Take `CCOc1nc2cccc(C(=O)O)c2n1Cc1ccc(-c2ccccc2-c2nnn[nH]2)cc1`: the inhibition in assay [1] amounted to 24%; in assay [3], 43%; in assay [4], 85%; in assay [5], 7%; in assay [6], 67%; in assay [7] it was 51%.

Turning to `CCOc1nc2cccc(C(=O)OC(C)OC(=O)OC3CCCCC3)c2n1Cc1ccc(-c2ccccc2-c2nn[nH]n2)cc1` (stereo unspecified), the inhibition amounted to 76% in assay [1]; 75% in assay [2]; 36% in assay [3]; 82% in assay [4]; 38% in assay [5]; 87% in assay [6]. Also, in assay [7], the inhibition amounted to 80%.

With `CCOc1nc2cccc(C(=O)OC(C)OC(=O)OC(C)C)c2n1Cc1ccc(-c2ccccc2-c2nn[nH]n2)cc1` (stereo unspecified), the inhibition in assay [1] turned out to be 91%; in assay [2], 67%; in assay [3] it was 12%; in assay [4], 80%; in assay [5], 70%; in assay [6] it was 79%. Besides, in assay [7], the inhibition turned out to be 84%.
